Source: ChEMBL document CHEMBL1152595, “Synthesis and biological evaluation of 2,3,4-triarylbenzopyran derivatives as SERM and therapeutic agent for breast cancer” (Bioorg Med Chem, 2009)
pIC50: −log10 of the molar value.

Experiments:
Rattus norvegicus [1] = assay: Estrogenic agonistic activity in bilaterally ovariectomized Sprague-Dawley rat assessed as uterine weight gain at 10 mg/kg, po once daily for three days measured on day 31 of age; assay type: functional
How it was run: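 Immature rats dosed orally once daily for three consecutive days; vehicle-only group as control. Autopsy 24 h after last dose on day 31 of age: vaginal smear taken, uterus excised, blotted and weighed fresh. Vaginal opening, vaginal epithelial cornification and uterine weight increase scored; gain expressed as percent of vehicle control; means ± SEM, at least six per group.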

Rattus norvegicus [2] = assay: Estrogenic antagonistic activity in bilaterally ovariectomized Sprague-Dawley rat assessed as inhibition of ethynylesterol-induced uterine weight at 10 mg/kg, po once daily for 3 days measured on day 31 of age; assay type: functional
How it was run: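 Antagonism read as uterine fresh weight in rats given compound orally at 10 mg/kg/day alongside 17α-ethynylestradiol (0.02 mg/kg/day); inhibition expressed relative to the ethynylestradiol-only group; means ± SEM, at least six animals per group.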

HEK293 = assay: Antiproliferative activity against human HEK293 cells after 48 hrs by MTT assay; assay type: cell-based; settings: HEK293, 48 h
How it was run: (§1)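 MTT assay: cells seeded at 1 × 10^4 per well in DMEM with 10% FBS, left 24 h at 37 °C in CO2; compounds diluted in medium added alongside vehicle control for 48 h; MTT (5 mg/mL) added for 4 h, formazan dissolved in DMSO, absorbance read at 540 nm; IC50 in µM.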

MDA-MB-231 = assay: Antiproliferative activity against human MDA-MB-231 cells after 48 hrs by MTT assay; assay type: functional, cell-based; settings: for pIC50: Homo sapiens, MDA-MB-231, 48 h, read-out: IC50; for IC50: mda-mb-231; how it was run: as §1
MCF7 = assay: Antiproliferative activity against human MCF7 cells after 48 hrs by MTT assay; assay type: functional, cell-based; settings: for pIC50: Homo sapiens, MCF7, 48 h, read-out: IC50; for IC50: mcf7; how it was run: as §1

Structure (SMILES)	pIC50 (MDA-MB-231)	pIC50 (MCF7)	IC50 (MDA-MB-231)	IC50 (MCF7)	Activity (Rattus norvegicus [1]) [%]	inhibition in vivo at 10 mg/kg (Rattus norvegicus [2]) [%]	pIC50 (HEK293)
COc1ccc2c(c1)OC(C)(C)C(c1ccccc1)C2c1ccc(OCCN2CCCC2)cc1 (centres undefined) [ORMELOXIFENE]					164.3	77.9	
CC(=O)Oc1ccc([C@@H]2Oc3ccccc3[C@H](c3ccc(OCCCN(C)C)cc3)[C@H]2c2ccccc2)cc1	5.25	4.96			117.2	58.4	4.85
CC(=O)Oc1ccc([C@@H]2Oc3ccccc3[C@H](c3ccc(OCCN4CCCCCC4)cc3)[C@H]2c2ccccc2)cc1			Not Active	Not Active	108.3	30.6	4.05
Oc1ccc([C@@H]2Oc3ccccc3[C@H](c3ccc(OCCN4CCCCC4)cc3)[C@H]2c2ccccc2)cc1	5.06	5.11			28.2	51.5	4.42
CC/C(=C(\c1ccccc1)c1ccc(OCCN(C)C)cc1)c1ccccc1 [TAMOXIFEN]	5.01	5.12			208.8	27.4	
CCN(CC)CCOc1ccc([C@H]2c3ccccc3O[C@@H](c3ccc(OC(C)=O)cc3)[C@@H]2c2ccccc2)cc1		4.93	Not Active		41.2	59.3	4.79
O=C1c2ccccc2O[C@@H](c2ccc(OCCN3CCCC3)cc2)[C@@H]1c1ccccc1			Not Active	Not Active	13.17	45.4	4.47

The next lines start with results.

pIC50 (MDA-MB-231)	pIC50 (MCF7)	IC50 (MDA-MB-231)	IC50 (MCF7)	Structure (SMILES)	Activity (Rattus norvegicus [1]) [%]	inhibition in vivo at 10 mg/kg (Rattus norvegicus [2]) [%]	pIC50 (HEK293)
5.13	5.16			CC(C)N(CCOc1ccc([C@H]2c3ccccc3O[C@@H](c3ccc(O)cc3)[C@@H]2c2ccccc2)cc1)C(C)C	225	69	4.69
4.85	4.77			CC(=O)Oc1ccc([C@@H]2Oc3ccccc3[C@H](c3ccc(OCCN4CCCCC4)cc3)[C@H]2c2ccccc2)cc1	171.4	51.4	4.53
4.75	4.74			Oc1ccc([C@@H]2Oc3ccccc3[C@H](c3ccc(OCCN4CCCC4)cc3)[C@H]2c2ccccc2)cc1	11.25	69.2	4.44
		Not Active	Not Active	CC(=O)Oc1ccc([C@@H]2Oc3ccccc3[C@H](c3ccc(O)cc3)[C@H]2c2ccccc2)cc1	105.18	4.2	< 4.00
		Not Active	Not Active	OC1c2ccccc2O[C@@H](c2ccc(OCCN3CCCC3)cc2)[C@@H]1c1ccccc1 (some centres undefined)	124.5	29	
		Not Active	Not Active	CC(=O)Oc1ccc([C@@H]2Oc3ccccc3[C@H](c3ccc(OCCN(C(C)C)C(C)C)cc3)[C@H]2c2ccccc2)cc1	146.6	73.9	
		Not Active	Not Active	Oc1ccc([C@H]2c3ccccc3O[C@@H](c3ccc(O)cc3)[C@@H]2c2ccccc2)cc1	142.9	21.2	< 3.30
